This passage reports IC50 and Control results from ChEMBL document CHEMBL1126782, “Synthesis and pharmacological evaluation of 1-phenyl-3-amino-1,2,3,4-tetrahydronaphthalenes as ligands for a novel receptor with sigma-like neuromodulatory activity” (J Med Chem, 1993).

The target in experiment [1] is T1, D(2) dopamine receptor (Rattus norvegicus, UniProt P61169). Put plainly: Binding affinity against dopamine receptor D2 from rat striatal homogenates using [3H]YM-09151-2. The gist of the method:
(§1)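 Competition binding with rat striatal homogenates in Tris-HCl, pH 7.4, containing 150 mM NaCl at 30 °C. […] Nonspecific binding was defined by (+)-butaclamol. Six or more concentrations bracketing the IC50 were run in duplicate, with three replications. IC50 values came from curve fitting.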

The target of experiment [2] is T2, D(1A) dopamine receptor (Rattus norvegicus, UniProt P18901). Put plainly: Binding affinity against dopamine receptor D1 from rat striatal homogenates, using [3H]SCH-23390 as radioligand. Summed up: (§2)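 Competition binding with rat striatal homogenates in Tris-HCl, pH 7.4, with 150 mM NaCl at 30 °C. […] Nonspecific binding was defined by 0.3 μM cis-(Z)-flupenthixol. Six or more concentrations bracketing the IC50 were run in duplicate, with three replications. IC50 values came from curve fitting.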
T2 sequence (P18901 whole entry): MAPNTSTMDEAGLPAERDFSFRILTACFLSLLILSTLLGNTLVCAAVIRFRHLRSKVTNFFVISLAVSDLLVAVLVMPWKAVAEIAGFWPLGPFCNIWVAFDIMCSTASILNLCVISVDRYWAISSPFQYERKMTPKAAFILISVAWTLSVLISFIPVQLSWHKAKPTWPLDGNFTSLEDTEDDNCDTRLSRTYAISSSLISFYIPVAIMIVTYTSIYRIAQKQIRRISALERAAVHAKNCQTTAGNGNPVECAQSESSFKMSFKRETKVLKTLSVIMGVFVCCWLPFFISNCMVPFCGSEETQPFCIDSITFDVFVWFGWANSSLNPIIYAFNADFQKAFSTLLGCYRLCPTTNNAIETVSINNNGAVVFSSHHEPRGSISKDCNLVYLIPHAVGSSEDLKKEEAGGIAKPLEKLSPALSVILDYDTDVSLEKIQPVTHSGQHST

Experiment [3] concerns the target Tyrosine 3-monooxygenase (Rattus norvegicus) (UniProt P04177). In words: Tyrosine hydroxylase activity at 0.1 uM in rat striatal minces. In kind it is functional.
Experiment [4] concerns the target T2, D(1A) dopamine receptor. In words: Binding affinity against dopamine receptor D1 from rat striatal homogenates, using [3H]SCH-23,390 as radioligand. The gist of the method: as §2
Experiment [5] has as its target Tyrosine 3-monooxygenase (Rattus norvegicus) (UniProt P04177). Put plainly: Tyrosine hydroxylase activity at 0.1 uM in rat striatal minces; effect blocked by BMY-14802. The class given is functional.
The target of experiment [6] is T1, D(2) dopamine receptor. Put plainly: Binding affinity against dopamine receptor D2 from rat striatal homogenates, using [3H]YM-09151-2 as radioligand. Summed up:
as §1

Experiment [7] deals with Tyrosine 3-monooxygenase (Rattus norvegicus) (UniProt P04177). Put plainly: Tyrosine hydroxylase activity at 0.1 uM in rat striatal minces; effect not blocked by BMY-14802. In kind it is functional.
Tyrosine 3-monooxygenase (Rattus norvegicus), sequence (P04177 whole entry): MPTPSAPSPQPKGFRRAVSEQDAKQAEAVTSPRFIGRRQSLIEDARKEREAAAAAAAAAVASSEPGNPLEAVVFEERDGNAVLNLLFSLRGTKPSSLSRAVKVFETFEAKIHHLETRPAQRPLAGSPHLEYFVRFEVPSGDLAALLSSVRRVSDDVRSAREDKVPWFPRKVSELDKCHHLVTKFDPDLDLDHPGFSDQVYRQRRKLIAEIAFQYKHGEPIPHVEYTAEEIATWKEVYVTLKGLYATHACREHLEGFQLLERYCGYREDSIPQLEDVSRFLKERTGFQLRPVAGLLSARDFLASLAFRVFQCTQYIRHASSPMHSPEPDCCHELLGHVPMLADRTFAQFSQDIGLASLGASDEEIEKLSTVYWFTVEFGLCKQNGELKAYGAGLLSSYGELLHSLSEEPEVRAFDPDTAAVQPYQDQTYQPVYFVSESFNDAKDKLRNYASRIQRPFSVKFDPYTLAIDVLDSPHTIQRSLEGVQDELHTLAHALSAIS
Experiment [8] shares this target. Put plainly: Tyrosine hydroxylase activity at 0.1 uM in rat striatal minces; effect not blocked bt BMY-14802. In kind it is functional.

T1 sequence (P61169 whole entry): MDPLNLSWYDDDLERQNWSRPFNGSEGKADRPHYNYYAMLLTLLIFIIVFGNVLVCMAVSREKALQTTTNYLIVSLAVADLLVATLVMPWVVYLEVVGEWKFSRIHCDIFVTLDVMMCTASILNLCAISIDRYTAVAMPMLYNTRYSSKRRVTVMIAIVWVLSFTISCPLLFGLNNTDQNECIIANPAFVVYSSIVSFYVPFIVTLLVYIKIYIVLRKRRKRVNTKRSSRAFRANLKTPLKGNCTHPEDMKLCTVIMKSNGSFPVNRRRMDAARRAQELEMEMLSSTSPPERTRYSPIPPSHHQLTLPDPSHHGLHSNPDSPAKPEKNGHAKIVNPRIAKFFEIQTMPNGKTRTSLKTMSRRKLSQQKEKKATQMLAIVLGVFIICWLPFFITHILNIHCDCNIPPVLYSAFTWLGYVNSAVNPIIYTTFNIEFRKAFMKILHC

Turning to `C=CCN(CC=C)C1Cc2ccccc2C(c2ccccc2)C1` (configuration not stated), the IC50 came out at 4 µM on D(2) dopamine receptor [1] and 10 µM at D(1A) dopamine receptor [2]. This compound also had a Control in experiment [3] of 104%.

`CN(C)[C@H]1Cc2cc(Cl)c(O)cc2[C@H](c2ccccc2)C1`: the IC50 at D(2) dopamine receptor [1] came to 4.13 µM; at D(1A) dopamine receptor [4], 1.89 µM. The compound further returned a Control in experiment [5] of 128%.

As to `C=CCN(C)C1Cc2ccccc2C(c2ccccc2)C1` (configuration not stated), the Control in experiment [3] was determined as 72%. On the same count and under the same terms, in the case of `CN(C)C1Cc2ccccc2C(c2ccccc2)C1` (configuration not stated) it was 101%.

With `CN(C)[C@H]1CCc2ccccc2[C@H]1c1ccccc1`, the Control in experiment [3] turned out to be 111%. Consider `NC1Cc2cc(O)c(O)cc2C(c2ccccc2)C1` (cis isomer) [listing 1 of 2 here], for which the IC50 on D(2) dopamine receptor [1] is above 10 µM; on D(1A) dopamine receptor [2], above 30 µM. The matching figures for `CN(C)C1Cc2cc(O)c(O)cc2C(c2ccccc2)C1` (cis isomer) [listing 1 of 2 here]: above 5 µM and above 1 µM. In experiment [3], `CN(C)C1Cc2cc(Cl)c(O)cc2C(c2ccccc2)C1` (cis isomer) gave a Control of 94%. Still for that read-out and setting: to `CN(C)C1Cc2cc(O)c(O)cc2C(c2ccccc2)C1` (cis isomer) [listing 2 of 2 here] belongs 100%; to `NC1Cc2cc(O)c(O)cc2C(c2ccccc2)C1` (cis isomer) [listing 2 of 2 here], 95%. Take `NC1Cc2cc(O)c(O)cc2C(c2ccccc2)C1` (trans isomer) [listing 1 of 2 here]: the IC50 on D(2) dopamine receptor [1] and at D(1A) dopamine receptor [2] was above 30 µM in each case.

On to `C=CCNC1Cc2ccccc2C(c2ccccc2)C1` (trans isomer), for which the results for the IC50 on D(2) dopamine receptor [1] and at D(1A) dopamine receptor [2] were 6 µM and 10 µM, respectively. Further, in experiment [3], the Control worked out at 102%. As to `CN(C)C1Cc2cc(O)c(O)cc2C(c2ccccc2)C1` (trans isomer) [listing 1 of 2 here], the IC50 on D(2) dopamine receptor [1] was above 5 µM; on D(1A) dopamine receptor [2] it was above 10 µM. Consider `NC1Cc2ccccc2C(c2ccccc2)C1` (trans isomer), for which the IC50 on D(2) dopamine receptor [1] and on D(1A) dopamine receptor [2] was above 10 µM in each case. In experiment [3], this compound came in with a Control of 86%. For the compound `CNC1Cc2cc(Cl)c(O)cc2C(c2ccccc2)C1` (trans isomer), the IC50 on D(2) dopamine receptor [6] is 10 µM; on D(1A) dopamine receptor [4], 0.849 µM. The Control in experiment [3] worked out at 99%. With `CCN(CC)C1Cc2ccccc2C(c2ccccc2)C1` (trans isomer), the Control in experiment [3] was 95%.

Take `CN(C)C1Cc2cc(O)c(O)cc2C(c2ccccc2)C1` (trans isomer) [listing 2 of 2 here]: the Control in experiment [7] is 75%. Compound `NC1Cc2cc(O)c(O)cc2C(c2ccccc2)C1` (trans isomer) [listing 2 of 2 here] came in with a Control in experiment [8] of 71%.

As usually defined, the IC50 is the concentration that gives 50% inhibition. A higher IC50 goes with a need for much substance.
